Assay results published in paper PMC3172397 (Journal of colloid and interface science, 2011).

How the values were obtained:
Assay in all cases: intrinsic Trp fluorescence titration, Scatchard analysis
Type in all cases: binding
[1] = target: Bovine Serum albumin (BSA) (Bos taurus, UniProt P02769)
Summary of the method: (§1)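 Trp fluorescence read with 295 nm excitation and 335–360 nm emission. Fraction bound was taken from intensity relative to unbound and saturated protein. K was taken from the slope of linear Scatchard (ν/c vs ν) segments.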

ovalbumin (OVA) = target: T1, ovalbumin (OVA) (Gallus gallus, UniProt P01012)
T1 sequence (P01012 2-386): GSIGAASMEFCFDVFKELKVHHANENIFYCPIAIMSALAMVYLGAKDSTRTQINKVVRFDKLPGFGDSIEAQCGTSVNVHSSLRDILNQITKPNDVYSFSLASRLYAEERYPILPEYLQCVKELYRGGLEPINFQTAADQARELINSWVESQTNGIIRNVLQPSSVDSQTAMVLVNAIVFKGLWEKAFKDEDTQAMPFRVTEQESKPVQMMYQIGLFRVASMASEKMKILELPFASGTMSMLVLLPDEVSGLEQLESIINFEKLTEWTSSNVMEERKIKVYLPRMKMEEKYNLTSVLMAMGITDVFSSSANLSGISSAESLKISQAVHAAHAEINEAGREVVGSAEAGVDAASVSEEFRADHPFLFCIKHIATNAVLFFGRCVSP
Summary of the method: as §1

[2] = target: α-chymotrypsinogen A (aCHY) (Bos taurus, UniProt P00766)
Summary of the method: as §1

Sequence of Bovine Serum albumin (BSA) (P02769 25-607): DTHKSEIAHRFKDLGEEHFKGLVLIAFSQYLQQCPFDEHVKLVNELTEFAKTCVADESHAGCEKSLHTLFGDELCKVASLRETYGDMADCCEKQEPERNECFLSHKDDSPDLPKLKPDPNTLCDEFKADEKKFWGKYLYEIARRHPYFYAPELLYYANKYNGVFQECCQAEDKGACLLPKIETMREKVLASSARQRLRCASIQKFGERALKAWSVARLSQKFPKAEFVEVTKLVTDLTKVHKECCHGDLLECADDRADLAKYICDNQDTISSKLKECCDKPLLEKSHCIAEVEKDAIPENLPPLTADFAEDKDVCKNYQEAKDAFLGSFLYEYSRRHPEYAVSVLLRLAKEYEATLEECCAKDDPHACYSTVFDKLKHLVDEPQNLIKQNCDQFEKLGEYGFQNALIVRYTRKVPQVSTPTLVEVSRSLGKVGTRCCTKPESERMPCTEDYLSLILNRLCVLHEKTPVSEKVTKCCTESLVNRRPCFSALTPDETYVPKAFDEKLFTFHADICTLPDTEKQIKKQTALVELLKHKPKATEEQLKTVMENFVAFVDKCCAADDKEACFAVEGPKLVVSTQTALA

Structure (SMILES)	Kd [1] [µM]	Kd (ovalbumin (OVA)) [µM]	Kd [2] [µM]
CCCCCCCCCCCCOS(=O)(=O)O [SDS]	22.2	11.7	455
C=CCCCCCCCCCOS(=O)(=O)O [SUS]			498
